In ChEMBL document CHEMBL4350976, “Sequence modification of heptapeptide selected by phage display as homing device for HT-29 colon cancer cells to improve the anti-tumour activity of drug delivery systems” (Eur J Med Chem, 2019):
Where a SMILES comes first, the peptide text is derived from it. The star is where a group is joined. X1 = COc1cccc2c1C(=O)c1c(O)c3c(c(O)c1C2=O)C[C@@](O)(/C(C)=N/OCC(=O)*)C[C@@H]3O[C@H]1C[C@H](N)[C@H](O)[C@H](C)O1

Columns and labels:
HT-29 = test: Cytostatic activity against human HT-29 cells preincubated for 24 hrs under serum free condition followed by compound washout and further incubation for 48 hrs in presence of serum by MTT assay; format: functional, cell-based
Summary of the method: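 HT-29 cells were exposed to the compound for 24 h, washed, and kept a further 48 h. Viability was read by MTT. Absorbances were normalized to untreated controls and fitted by nonlinear regression to dose-response curves to give IC50.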

[1] = Retention time of the compound using 0.1% TFA in water and 0.1% TFA in acetonitrile-water (80:20 v/v) as eluents by RP-HPLC analysis; format: physicochemical
Summary of the method: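 Analytical RP-HPLC. Eluent A was 0.1% TFA in water and eluent B was 0.1% TFA in acetonitrile-water (80:20, v/v). Gradient: 0% B held to 5 min, then to 90% B at 50 min. Flow 1 mL/min, detection at 220 nm. The column was a Phenomenex Aeris Peptide XB-C18 (250×4.6 mm, 3.6 μm) or a Nucleosil C18 (5 μm, 100 Å, 250×4.6 mm), depending on the conjugate series.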

[2] = Drug uptake in human HT-29 cells at 100 uM incubated for 3 hrs by flow cytometry; format: ADME, cell-based; details: ht-29, 3 h
Summary of the method: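 HT-29 cells were exposed to 100 µM conjugate for 3 h. Flow cytometry recorded the percentage of Dau-positive cells and the mean fluorescence intensity, in duplicate.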

Row | IC50 (HT-29) [µM] | Retention time [1] [min] | Drug uptake [2] | Retention_time [1] [min] | Compound
1 | 29.5 | 29.3 to 31.2 | – | – | COc1cccc2c1C(=O)c1c(O)c3c(c(O)c1C2=O)C[C@@](O)(/C(C)=N/OCC(=O)N[C@@H](CC(C)C)C(=O)N[C@@H](CCCNC(=N)N)C(=O)N[C@@H](CCCNC(=N)N)C(=O)N[C@@H](Cc1ccc(O)cc1)C(=O)N[C@H](C(=O)N[C@@H](Cc1cnc[nH]1)C(=O)N[C@@H](CC(C)C)C(=O)N[C@@H](CCC(=O)O)C(=O)N[C@@H](Cc1ccc(O)cc1)C(=O)N[C@@H](C)C(=O)N[C@H](C(N)=O)[C@@H](C)O)C(C)C)C[C@@H]3O[C@H]1C[C@H](N)[C@H](O)[C@H](C)O1 (X1-LRRYVHLEYAT-NH2)
2 | 54.3 | 31.9 to 33.1 | – | – | COc1cccc2c1C(=O)c1c(O)c3c(c(O)c1C2=O)C[C@@](O)(/C(C)=N/OCC(=O)N[C@@H](CC(C)C)C(=O)N[C@@H](CCCNC(=N)N)C(=O)N[C@@H](CCCNC(=N)N)C(=O)N[C@@H](Cc1ccc(O)cc1)C(=O)N[C@H](C(=O)N[C@@H](Cc1cnc[nH]1)C(=O)N[C@@H](CC(C)C)C(=O)N[C@@H](Cc1ccccc1)C(=O)N[C@@H](Cc1ccc(O)cc1)C(=O)N[C@@H](CCC(=O)O)C(=O)N[C@H](C(N)=O)[C@@H](C)O)C(C)C)C[C@@H]3O[C@H]1C[C@H](N)[C@H](O)[C@H](C)O1 (X1-LRRYVHLFYET-NH2)
3 | 11.5 | 30.5 to 32 | – | – | COc1cccc2c1C(=O)c1c(O)c3c(c(O)c1C2=O)C[C@@](O)(/C(C)=N/OCC(=O)N[C@@H](CC(C)C)C(=O)N[C@@H](CCCNC(=N)N)C(=O)N[C@@H](CCCNC(=N)N)C(=O)N[C@@H](Cc1ccc(O)cc1)C(=O)N[C@H](C(=O)N[C@@H](Cc1cnc[nH]1)C(=O)N[C@@H](CC(C)C)C(=O)N[C@@H](Cc1ccccc1)C(=O)N[C@@H](Cc1ccc(O)cc1)C(=O)N[C@@H](CCCCN)C(=O)N[C@H](C(N)=O)[C@@H](C)O)C(C)C)C[C@@H]3O[C@H]1C[C@H](N)[C@H](O)[C@H](C)O1 (X1-LRRYVHLFYKT-NH2)
4 | 15.4 | – | – | 31.8 | COc1cccc2c1C(=O)c1c(O)c3c(c(O)c1C2=O)C[C@@](O)(/C(C)=N/OCC(=O)N[C@@H](CC(C)C)C(=O)N[C@@H](CCCNC(=N)N)C(=O)N[C@@H](CCCNC(=N)N)C(=O)N[C@@H](Cc1ccc(O)cc1)C(=O)N[C@H](C(=O)N[C@@H](Cc1cnc[nH]1)C(=O)N[C@@H](CC(C)C)C(=O)N[C@@H](Cc1ccccc1)C(=O)N[C@@H](Cc1ccc(O)cc1)C(=O)N[C@@H](CC(N)=O)C(=O)N[C@H](C(N)=O)[C@@H](C)O)C(C)C)C[C@@H]3O[C@H]1C[C@H](N)[C@H](O)[C@H](C)O1 (X1-LRRYVHLFYNT-NH2)
5 | 10.9 | – | – | 31.6 | COc1cccc2c1C(=O)c1c(O)c3c(c(O)c1C2=O)C[C@@](O)(/C(C)=N/OCC(=O)N[C@@H](CC(C)C)C(=O)N[C@@H](CCCNC(=N)N)C(=O)N[C@@H](CCCNC(=N)N)C(=O)N[C@@H](Cc1ccc(O)cc1)C(=O)N[C@H](C(=O)N[C@@H](Cc1cnc[nH]1)C(=O)N[C@@H](CC(C)C)C(=O)N[C@@H](Cc1ccccc1)C(=O)N[C@@H](Cc1ccc(O)cc1)C(=O)N1CCC[C@H]1C(=O)N[C@H](C(N)=O)[C@@H](C)O)C(C)C)C[C@@H]3O[C@H]1C[C@H](N)[C@H](O)[C@H](C)O1 (X1-LRRYVHLFYPT-NH2)
6 | 17.7 | 32.1 to 32.9 | – | – | COc1cccc2c1C(=O)c1c(O)c3c(c(O)c1C2=O)C[C@@](O)(/C(C)=N/OCC(=O)N[C@@H](CC(C)C)C(=O)N[C@@H](CCCNC(=N)N)C(=O)N[C@@H](CCCNC(=N)N)C(=O)N[C@@H](Cc1ccc(O)cc1)C(=O)N[C@H](C(=O)N[C@@H](Cc1cnc[nH]1)C(=O)N[C@@H](CC(C)C)C(=O)N[C@@H](Cc1ccccc1)C(=O)N[C@@H](Cc1ccc(O)cc1)C(=O)N[C@@H](CO)C(=O)N[C@H](C(N)=O)[C@@H](C)O)C(C)C)C[C@@H]3O[C@H]1C[C@H](N)[C@H](O)[C@H](C)O1 (X1-LRRYVHLFYST-NH2)
7 | 38.4 | 30.8 to 31.7 | – | – | COc1cccc2c1C(=O)c1c(O)c3c(c(O)c1C2=O)C[C@@](O)(/C(C)=N/OCC(=O)N[C@@H](CC(C)C)C(=O)N[C@@H](CCCNC(=N)N)C(=O)N[C@@H](CCCNC(=N)N)C(=O)N[C@@H](Cc1ccc(O)cc1)C(=O)N[C@H](C(=O)N[C@@H](Cc1cnc[nH]1)C(=O)N[C@@H](CC(C)C)C(=O)N[C@@H](Cc1ccc(O)cc1)C(=O)N[C@@H](Cc1ccc(O)cc1)C(=O)N[C@@H](C)C(=O)N[C@H](C(N)=O)[C@@H](C)O)C(C)C)C[C@@H]3O[C@H]1C[C@H](N)[C@H](O)[C@H](C)O1 (X1-LRRYVHLYYAT-NH2)

Further lines, the compound ahead of its results:

Row | Compound | IC50 (HT-29) [µM] | Retention time [1] [min] | Drug uptake [2] | Retention_time [1] [min]
8 | COc1cccc2c1C(=O)c1c(O)c3c(c(O)c1C2=O)C[C@@](O)(/C(C)=N/OCC(=O)N[C@@H](CC(C)C)C(=O)N[C@@H](CCCNC(=N)N)C(=O)N[C@@H](CCCNC(=N)N)C(=O)N[C@@H](Cc1ccc(O)cc1)C(=O)N[C@@H](C)C(=O)N[C@@H](Cc1cnc[nH]1)C(=O)N[C@@H](CC(C)C)C(=O)NCC(=O)N[C@@H](Cc1ccc(O)cc1)C(=O)N[C@@H](C)C(=O)N[C@H](C(N)=O)[C@@H](C)O)C[C@@H]3O[C@H]1C[C@H](N)[C@H](O)[C@H](C)O1 (X1-LRRYAHLGYAT-NH2) | > 100 | 27.7 to 30.4 | Active | –
9 | COc1cccc2c1C(=O)c1c(O)c3c(c(O)c1C2=O)C[C@@](O)(/C(C)=N/OCC(=O)N[C@@H](CC(C)C)C(=O)N[C@@H](CCCNC(=N)N)C(=O)N[C@@H](CCCNC(=N)N)C(=O)N[C@@H](Cc1ccc(O)cc1)C(=O)N[C@H](C(=O)N[C@@H](C)C(=O)N[C@@H](CC(C)C)C(=O)NCC(=O)N[C@@H](Cc1ccc(O)cc1)C(=O)N[C@@H](C)C(=O)N[C@H](C(N)=O)[C@@H](C)O)C(C)C)C[C@@H]3O[C@H]1C[C@H](N)[C@H](O)[C@H](C)O1 (X1-LRRYVALGYAT-NH2) | 36.8 | 29 to 31.7 | Active | –
10 | COc1cccc2c1C(=O)c1c(O)c3c(c(O)c1C2=O)C[C@@](O)(/C(C)=N/OCC(=O)N[C@@H](CC(C)C)C(=O)N[C@@H](CCCNC(=N)N)C(=O)N[C@@H](CCCNC(=N)N)C(=O)N[C@@H](Cc1ccc(O)cc1)C(=O)N[C@H](C(=O)N[C@@H](Cc1cnc[nH]1)C(=O)N[C@@H](C)C(=O)NCC(=O)N[C@@H](Cc1ccc(O)cc1)C(=O)N[C@@H](C)C(=O)N[C@H](C(N)=O)[C@@H](C)O)C(C)C)C[C@@H]3O[C@H]1C[C@H](N)[C@H](O)[C@H](C)O1 (X1-LRRYVHAGYAT-NH2) | > 100 | 27.2 to 29.9 | Active | –
11 | COc1cccc2c1C(=O)c1c(O)c3c(c(O)c1C2=O)C[C@@](O)(/C(C)=N/OCC(=O)N[C@@H](CC(C)C)C(=O)N[C@@H](CCCNC(=N)N)C(=O)N[C@@H](CCCNC(=N)N)C(=O)N[C@@H](Cc1ccc(O)cc1)C(=O)N[C@H](C(=O)N[C@@H](Cc1cnc[nH]1)C(=O)N[C@@H](CC(C)C)C(=O)N[C@@H](CCCCN)C(=O)N[C@@H](Cc1ccc(O)cc1)C(=O)N[C@@H](C)C(=O)N[C@H](C(N)=O)[C@@H](C)O)C(C)C)C[C@@H]3O[C@H]1C[C@H](N)[C@H](O)[C@H](C)O1 (X1-LRRYVHLKYAT-NH2) | 50.3 | 28.2 to 30.1 | – | –
12 | COc1cccc2c1C(=O)c1c(O)c3c(c(O)c1C2=O)C[C@@](O)(/C(C)=N/OCC(=O)N[C@@H](CC(C)C)C(=O)N[C@@H](CCCNC(=N)N)C(=O)N[C@@H](CCCNC(=N)N)C(=O)N[C@@H](Cc1ccc(O)cc1)C(=O)N[C@H](C(=O)N[C@@H](Cc1cnc[nH]1)C(=O)N[C@@H](CC(C)C)C(=O)N[C@@H](CC(C)C)C(=O)N[C@@H](Cc1ccc(O)cc1)C(=O)N[C@@H](C)C(=O)N[C@H](C(N)=O)[C@@H](C)O)C(C)C)C[C@@H]3O[C@H]1C[C@H](N)[C@H](O)[C@H](C)O1 (X1-LRRYVHLLYAT-NH2) | 7.5 | 31.1 to 33.1 | – | –
13 | COc1cccc2c1C(=O)c1c(O)c3c(c(O)c1C2=O)C[C@@](O)(/C(C)=N/OCC(=O)N[C@@H](CC(C)C)C(=O)N[C@@H](CCCNC(=N)N)C(=O)N[C@@H](CCCNC(=N)N)C(=O)N[C@@H](Cc1ccc(O)cc1)C(=O)N[C@H](C(=O)N[C@@H](Cc1cnc[nH]1)C(=O)N[C@@H](CC(C)C)C(=O)N[C@@H](CC(N)=O)C(=O)N[C@@H](Cc1ccc(O)cc1)C(=O)N[C@@H](C)C(=O)N[C@H](C(N)=O)[C@@H](C)O)C(C)C)C[C@@H]3O[C@H]1C[C@H](N)[C@H](O)[C@H](C)O1 (X1-LRRYVHLNYAT-NH2) | 28 | 29 to 30.8 | – | –
14 | COc1cccc2c1C(=O)c1c(O)c3c(c(O)c1C2=O)C[C@@](O)(/C(C)=N/OCC(=O)N[C@@H](CC(C)C)C(=O)N[C@@H](CCCNC(=N)N)C(=O)N[C@@H](CCCNC(=N)N)C(=O)N[C@@H](Cc1ccc(O)cc1)C(=O)N[C@H](C(=O)N[C@@H](Cc1cnc[nH]1)C(=O)N[C@@H](CC(C)C)C(=O)N[C@H](C(=O)N[C@@H](Cc1ccc(O)cc1)C(=O)N[C@@H](C)C(=O)N[C@H](C(N)=O)[C@@H](C)O)[C@@H](C)O)C(C)C)C[C@@H]3O[C@H]1C[C@H](N)[C@H](O)[C@H](C)O1 (X1-LRRYVHLTYAT-NH2) | 21.7 | – | – | 29
15 | COc1cccc2c1C(=O)c1c(O)c3c(c(O)c1C2=O)C[C@@](O)(/C(C)=N/OCC(=O)N[C@H](C(=O)N[C@@H](Cc1cnc[nH]1)C(=O)N[C@@H](CC(C)C)C(=O)NCC(=O)N[C@@H](Cc1ccc(O)cc1)C(=O)N[C@@H](C)C(=O)N[C@H](C(N)=O)[C@@H](C)O)C(C)C)C[C@@H]3O[C@H]1C[C@H](N)[C@H](O)[C@H](C)O1 (X1-VHLGYAT-NH2) | – | – | – | 26.1
